Results: ChEMBL document CHEMBL3091343, “Nicotinamide phosphoribosyltransferase inhibitors, design, preparation, and structure-activity relationship” (J Med Chem, 2013)
The source made the active and inactive calls. The rule behind the calls is not given here.

Experiments:
[1] = Cytotoxicity against human W1L2 cells assessed as growth inhibition after 72 hrs by trypan blue assay; type: functional, cell-based; details: WIL2, 72 h
MCF7 [2] = experiment: Cytotoxicity against human MCF7 cells after 96 hrs by clonogenic assay; type: functional, cell-based; details: MCF7, 96 h
Method in brief: (§1)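 Cells were exposed to compound for the indicated time and then seeded in 3% agar over a sheep erythrocyte feeder layer. Plates were cultured 14–21 days at 37 °C, and colonies were counted with a digital colony counter.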

[3] = AUC in NMRI mouse at 50 mg/kg, iv; type: ADME, organism-based; set-up: dose 50 mg/kg, route intravenous; details: plasma
Method in brief: (§2)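 Mouse PK after a single i.v. dose. Plasma proteins were precipitated with acetonitrile containing internal standard (3:1 v/v). Samples were analysed by UPLC-MS/MS on a C18 column at 40°C with an acetonitrile–0.05% formic acid gradient, using positive electrospray MRM. Parameters were derived by non-compartmental analysis.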

A2780 [4] = experiment: Antitumor activity against human A2780 cells xenografted in NMRI/nude mouse containing small tumors assessed as tumor growth inhibition at 15 mg/kg, ip bid administered for 10 days measured during compound administration; type: functional, organism-based; set-up: dose 15 mg/kg
Method in brief: (§3)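 A2780 xenografts were dosed i.p. bid at 15 mg/kg. Large tumours (start 500 mm³) were dosed on days 0-4 + 7-11; small tumours (start 100 mm³) on days 0-9. Tumour volume was calculated as width²×length/2 from caliper diameters, and body weight was recorded during treatment. Tumours were followed after treatment up to the maximum allowed size of 1000 mm³.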

A2780 [5] = experiment: Antitumor activity against human A2780 cells xenografted in NMRI/nude mouse containing large tumors assessed as tumor growth inhibition at 15 mg/kg, ip bid administered on day 1 to 4 and day 7 to 11 measured during compound administration; type: functional, organism-based; set-up: dose 15 mg/kg; method in brief: as §3
[6] = Toxicity in ip dosed NMRI mouse assessed as body weight loss administered as bid for 5 days; type: organism-based; details: in vivo
A2780 [7] = experiment: Antitumor activity against human A2780 cells xenografted in NMRI/nude mouse containing small tumors assessed as tumor growth inhibition at 15 mg/kg, ip bid administered for 10 days measured after compound treatment; type: functional, organism-based; set-up: dose 15 mg/kg; method in brief: as §3
SK-OV-3 = experiment: Cytotoxicity against human SKOV3 cells by clonogenic assay; type: functional, cell-based
[8] = Half life in NMRI mouse at 50 mg/kg, iv; type: ADME, organism-based; set-up: dose 50 mg/kg, route intravenous; details: in vivo; method in brief: as §2
HCT-116 [9] = experiment: Cytotoxicity against human HCT116 cells assessed as growth inhibition after 72 hrs by WST-1 assay; type: functional, cell-based; details: HCT-116, 72 h
[10] = Tmax in NMRI mouse at 50 mg/kg, iv; type: ADME, organism-based; set-up: dose 50 mg/kg, route intravenous; details: in vivo; method in brief: as §2
A2780 [11] = experiment: Antitumor activity against human A2780 cells xenografted in NMRI/nude mouse assessed as tumor growth inhibition at 15 mg/kg, ip bid administered for 5 days measured at day 14 relative to vehicle-treated control; type: functional; details: route intraperitoneal
[12] = target: Nicotinamide phosphoribosyltransferase (Homo sapiens, UniProt P43490); experiment: Inhibition of NAMPT in human HepG2 cells using [14C]-nicotinamide/PRPP as substrate assessed as formation of [14C]-nicotinamide mononucleotide after 1 hr by liquid scintillation counting analysis; type: cell-based
Chain of Nicotinamide phosphoribosyltransferase (P43490 whole entry): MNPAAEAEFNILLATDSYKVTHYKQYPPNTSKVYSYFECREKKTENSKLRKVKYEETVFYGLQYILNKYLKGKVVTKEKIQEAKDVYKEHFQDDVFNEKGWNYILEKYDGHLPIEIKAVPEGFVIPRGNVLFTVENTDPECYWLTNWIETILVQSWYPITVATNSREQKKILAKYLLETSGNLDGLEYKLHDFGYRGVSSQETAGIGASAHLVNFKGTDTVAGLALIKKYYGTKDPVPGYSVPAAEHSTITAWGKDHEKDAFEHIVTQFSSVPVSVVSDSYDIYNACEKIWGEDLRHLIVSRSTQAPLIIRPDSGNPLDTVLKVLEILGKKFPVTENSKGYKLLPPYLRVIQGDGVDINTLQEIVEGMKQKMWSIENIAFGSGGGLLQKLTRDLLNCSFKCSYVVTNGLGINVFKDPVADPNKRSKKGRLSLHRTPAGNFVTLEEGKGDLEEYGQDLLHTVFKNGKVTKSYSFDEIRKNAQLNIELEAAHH

HCT-116 [13] = experiment: Cytotoxicity against APO866-resistant human HCT116 cells assessed as growth inhibition after 72 hrs by WST-1 assay; type: functional, cell-based; details: HCT-116, 72 h
[14] = Clearance in NMRI mouse at 50 mg/kg, iv; type: ADME, organism-based; set-up: dose 50 mg/kg, route intravenous; details: in vivo; method in brief: as §2
HCT-116 [15] = experiment: Resistance factor, ratio of IC50 for APO866-resistant human HCT116 cells to IC50 for human HCT116 cells; type: functional
A2780 [16] = experiment: Cytotoxicity against human A2780 cells after 16 hrs by clonogenic assay; type: functional, cell-based; details: A2780, 16 h; method in brief: as §1
Mus musculus [17] = experiment: Toxicity in human A2780 cells xenografted NMRI/nude mouse containing large tumors assessed as effect on body weight at 15 mg/kg, ip bid administered on day 1 to 4 and day 7 to 11; details: in vivo
[18] = Cytotoxicity against human NYH cells by clonogenic assay; type: functional, cell-based
DU-145 = experiment: Cytotoxicity against human DU145 cells by clonogenic assay; type: functional, cell-based
[19] = Apparent volume of distribution in NMRI mouse at 50 mg/kg, iv; type: ADME, organism-based; set-up: dose 50 mg/kg, route intravenous; details: in vivo, read-out: Vz; method in brief: as §2
[20] = Toxicity in ip dosed NMRI mouse assessed as blood cell count administered as bid for 5 days; type: organism-based; details: in vivo
[21] = Cmax in NMRI mouse at 50 mg/kg, iv; type: ADME, organism-based; set-up: dose 50 mg/kg, route intravenous; details: in vivo; method in brief: as §2
A2780 [22] = experiment: Antitumor activity against human A2780 cells xenografted in NMRI/nude mouse containing large tumors assessed as tumor growth inhibition at 15 mg/kg, ip bid administered on day 1 to 4 and day 7 to 11 measured after compound treatment; type: functional, organism-based; set-up: dose 15 mg/kg; method in brief: as §3
A2780 [23] = experiment: Cytotoxicity against human A2780 cells assessed as growth inhibition after 72 hrs by WST-1 assay; type: functional, cell-based; details: A2780, 72 h
MCF7 [24] = experiment: Cytotoxicity against human MCF-7 cells assessed as growth inhibition after 72 hrs by WST-1 assay; type: functional, cell-based; details: MCF7, 72 h
Mus musculus [25] = experiment: Toxicity in human A2780 cells xenografted NMRI/nude mouse containing small tumors assessed as effect on body weight at 15 mg/kg, ip bid administered for 10 days; type: organism-based; set-up: dose 15 mg/kg, route intraperitoneal; details: in vivo, 240 h; method in brief: as §3
PC-3 = experiment: Cytotoxicity against human PC3 cells by clonogenic assay; type: functional, cell-based
MCF7 [26] = experiment: Cytotoxicity against human MCF7 cells after 24 hrs by clonogenic assay; type: functional, cell-based; details: MCF7, 24 h; method in brief: as §1
A-431 = experiment: Cytotoxicity against human A431 cells by clonogenic assay; type: functional, cell-based
A2780 [27] = experiment: Cytotoxicity against human A2780 cells after 24 hrs by clonogenic assay; type: functional, cell-based; details: A2780, 24 h; method in brief: as §1
A2780 [28] = experiment: Antitumor activity against human A2780 cells xenografted in NMRI/nude mouse containing large tumors assessed as tumor growth inhibition at 3 mg/kg, ip bid administered on day 1 to 4 and day 7 to 11 measured during compound administration; type: functional, organism-based; set-up: dose 3 mg/kg
A2780 [29] = experiment: Ratio of APO866 to compound for antitumor activity against human A2780 cells xenografted in NMRI/nude mouse; type: functional
A2780 [30] = experiment: Antitumor activity against human A2780 cells xenografted in NMRI/nude mouse assessed as tumor growth inhibition at 2.5 mg/kg, ip bid administered for 5 days measured at day 14 relative to vehicle-treated control; type: functional; details: route intraperitoneal
Method in brief: (§4)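 A2780 xenografts started from small tumours (about 100 mm³). Dosing was i.p. bid on days 0-4. Tumour volume was estimated as width²×length/2 and compared at day 14 with vehicle-treated animals as T/C%.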

A2780 [31] = experiment: Antitumor activity against human A2780 cells xenografted in NMRI/nude mouse assessed as tumor growth inhibition at 1.25 mg/kg, ip bid administered for 5 days measured at day 14 relative to vehicle-treated control; type: functional; details: route intraperitoneal; method in brief: as §4
A2780 [32] = experiment: Antitumor activity against human A2780 cells xenografted in NMRI/nude mouse assessed as tumor growth inhibition at 5 to 10 mg/kg, ip bid administered for 10 days measured during compound administration; type: functional, organism-based
Method in brief: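 Mice bearing large A2780 xenografts were dosed i.p. bid at 5 and 10 mg/kg. Toxic signs were scored as body weight loss and reduced activity level compared with control mice. Tumour volume was estimated as width²×length/2.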

A2780 [33] = experiment: Antitumor activity against human A2780 cells xenografted in NMRI/nude mouse assessed as tumor growth inhibition at 0.63 mg/kg, ip bid administered for 5 days measured at day 14 relative to vehicle-treated control; type: functional; details: route intraperitoneal; method in brief: as §4

`C#CCN(Cc1cc2c(O)nc(C)nc2cc1Br)c1ccc(C(=O)NCc2cccnc2)cc1` gave an IC50 [1] of 2.8 nM.

With `N#C/N=C(\NCCCCCCS(=O)(=O)N(CCF)OCC1CCCCC1)Nc1ccncc1` the IC50 (MCF7 [2]) was 0.98 nM, the AUC [3] was 47500 ng·h/mL and the TGI (A2780 [4]) was “Active”. The TGI (A2780 [5]) was “Active”, the MTD at 120 h [6] was < 10 mg/kg and the TGI (A2780 [7]) was “inactive”. It also gave an IC50 (SK-OV-3) of 3.4 nM, a half-life [8] of 21.6 min and an IC50 (HCT-116 [9]) of 3.6 nM. For the same molecule, the Tmax [10] was 4.8 min, the T/C (A2780 [11]) was 52% and the IC50 [12] was 3.2 nM. The IC50 (HCT-116 [13]) was > 5000 nM, the clearance [14] was 17.5 mL/min/kg and the “Ratio IC50” value (HCT-116 [15]) was 128. For the same molecule, the IC50 (A2780 [16]) was 0.43 nM, the Activity (Mus musculus [17]) was “Non-toxic” and the IC50 [18] was 0.05 nM. The IC50 (DU-145) was 6.39 nM, the Vd [19] was 0.547 L/kg and the MTD at 120 h [20] was < 10 mg/kg. For the same molecule, the Cmax [21] was 78.5 µg/mL, the TGI (A2780 [22]) was “inactive” and the IC50 (A2780 [23]) was 0.052 nM. The IC50 (MCF7 [24]) was 0.1 nM, the Activity (Mus musculus [25]) was “Non-toxic” and the IC50 (PC-3) was 0.35 nM. The IC50 (MCF7 [26]) was > 50 nM.

For `N#C/N=C(\NCCCCCCS(=O)(=O)N(OCCN1CCOCC1)C1CCCCC1)Nc1ccncc1`, the IC50 (MCF7 [2]) was 1.9 nM, the IC50 (A-431) was > 50 nM and the IC50 (A2780 [27]) was 0.55 nM. For the same molecule, the IC50 (SK-OV-3) was 9.9 nM, the TGI (A2780 [28]) was “Active” and the IC50 (HCT-116 [9]) was 1.9 nM. The IC50 (HCT-116 [13]) was > 5000 nM, the “Ratio IC50” value (HCT-116 [15]) was 128 and the Ratio (A2780 [29]) was 12. For the same molecule, the IC50 [18] was 0.3 nM, the IC50 (DU-145) was > 50 nM and the T/C (A2780 [30]) was 24%. For the same molecule, the T/C (A2780 [31]) was 40%, the TGI (A2780 [32]) was “Active” and the T/C (A2780 [33]) was 82%. For the same molecule, the IC50 (A2780 [23]) was 0.025 nM, the IC50 (MCF7 [24]) was 0.33 nM and the IC50 (PC-3) was 0.53 nM. The IC50 (MCF7 [26]) was > 50 nM.
